“Also recorded” adds a separate entry of the source.
Legend:
PS1-NTF = PS1-NTF (Homo sapiens, UniProt P49768); format: binding; conditions: HeLa membranes; for PS1-NTF photolabeling: irradiation ~350 nm
In short: (§1)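 HeLa membranes (800 μg/1.2 mL PBS) incubated 1 h at 37 °C with clickable photoprobe (20 nM) with or without competing GSI (1 μM), then irradiated at ~350 nm for 30 min at 4 °C and pelleted. Click reaction in PBS: TCEP 1.0 mM, CuSO4 1.0 mM, TBTA 0.1 mM, biotin-azide 0.1 mM, 1 h RT with agitation. Pelleted membranes solubilized in RIPA, streptavidin-enriched, SDS-PAGE, Western blot.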

[1] = molecular target: T1, signal peptide peptidase (SPP) (Homo sapiens, UniProt Q8TCT9); format: binding; conditions: HeLa membranes, probe 20 nM
T1 sequence (Q8TCT9 1-377): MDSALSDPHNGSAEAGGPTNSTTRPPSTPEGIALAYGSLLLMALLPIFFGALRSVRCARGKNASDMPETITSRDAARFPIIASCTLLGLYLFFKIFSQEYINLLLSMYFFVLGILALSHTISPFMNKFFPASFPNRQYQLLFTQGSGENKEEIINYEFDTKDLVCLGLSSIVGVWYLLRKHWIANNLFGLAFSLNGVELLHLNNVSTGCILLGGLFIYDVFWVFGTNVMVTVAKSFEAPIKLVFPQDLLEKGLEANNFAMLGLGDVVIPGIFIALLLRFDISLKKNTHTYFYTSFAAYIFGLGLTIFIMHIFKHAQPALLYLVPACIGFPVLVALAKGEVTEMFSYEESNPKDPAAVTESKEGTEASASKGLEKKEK
In short: as §1

[2] = tested on: intracellular γ-secretase; conditions: previous studies; cited from earlier work
PS1-CTF = PS1-CTF (Homo sapiens, UniProt P49768); format: binding; conditions: HeLa membranes, probe 20 nM
In short: as §1

SPP photolabeling [1]	Structure (SMILES)	PS1-NTF photolabeling (PS1-NTF; probe 20 nM)	also measured
minimal labeling of SPP	C#CCCCCNC(=O)[C@H](Cc1ccccc1)NC(=O)[C@H](CC(C)C)NC(=O)[C@H](Cc1ccccc1)C[C@@H](O)[C@H](Cc1ccccc1)NC(=O)c1ccc(C(=O)c2ccccc2)cc1 [compound 4]	efficient PS1-NTF photolabeling; also recorded: strongly labeled PS1-NTF vs. CTF	labeling efficiency of PS1-NTF relative to 2 (fold less) (PS1-NTF; probe 20 nM, after click reaction with biotin-azide): 2–3 fold
	CC(C)C[C@H](NC(=O)[C@H](Cc1ccccc1)C[C@@H](O)[C@H](Cc1ccccc1)NC(=O)OC(C)(C)C)C(=O)N[C@@H](Cc1ccccc1)C(N)=O [compound 1, reference compound]		blocking of PS1-NTF labeling by competitor (PS1-NTF; competitor 1 μM, probe 2 or 4): PS1-NTF labeling was blocked
	CC(C)C[C@H](NC(=O)[C@H](Cc1ccccc1)C[C@@H](O)[C@H](Cc1ccccc1)NC(=O)c1ccc(C(=O)c2ccccc2)cc1)C(=O)N[C@@H](Cc1ccccc1)C(=O)NCCCCCNC(=O)CCCC[C@@H]1SC[C@@H]2NC(=O)N[C@@H]21 [compound 2]		cell penetration (plasma membrane, access to intracellular γ-secretase) [2]: cannot
significant labeling of SPP	C#CCCCCNC(=O)[C@H](Cc1ccc(C(=O)c2ccccc2)cc1)NC(=O)[C@H](CC(C)C)NC(=O)[C@H](Cc1ccccc1)C[C@@H](O)[C@H](Cc1ccccc1)NC(=O)OC(C)(C)C [compound 5]	minimal PS1-NTF labeling	PS1-CTF photolabeling (PS1-CTF): expected preference for PS1-CTF
